# ChEMBL document CHEMBL4261585, “Synthesis of 1,2,3-triazole linked 4(3H)-Quinazolinones as potent antibacterial agents against multidrug-resistant Staphylococcus aureus” (Eur J Med Chem, 2018)
# Where a SMILES comes first, the peptide text is derived from it. Bridges are numbered along the chain shown (N, C = ends). [ ]: non-standard residue; d: D form. Dab = NCC[C@H](N)C(=O)O
# Columns and labels:
# Format in all cases: functional
# [1] = test system: Pseudomonas aeruginosa; test: Antibacterial activity against Pseudomonas aeruginosa ATCC 27853 after 16 to 18 hrs by CLSI method
# Summary of the method: (§1)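 Broth microdilution MIC per CLSI. A single colony from Mueller-Hinton agar is grown overnight in cation-supplemented Mueller-Hinton broth (37 °C, shaking, 18–24 h). Incubation is 37 °C for 16–18 h. MIC is the lowest concentration with no visible growth. Three independent runs, each in duplicate.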
# [2] = test system: Acinetobacter baumannii; test: Antibacterial activity against Acinetobacter baumannii BAA-1605 after 16 to 18 hrs by CLSI method; summary of the method: as §1
# [3] = test system: Mycobacteroides abscessus; test: Antimycobacterial activity against Mycobacterium abscessus by pesto blue-dye based broth microdilution assay
# [4] = test system: Klebsiella pneumoniae; test: Antibacterial activity against Klebsiella pneumoniae ATCC BAA-1705 after 16 to 18 hrs by CLSI method; summary of the method: as §1
# [5] = test system: Escherichia coli; test: Antibacterial activity against Escherichia coli ATCC 25922 after 16 to 18 hrs by CLSI method; summary of the method: as §1
# [6] = test system: Mycobacterium tuberculosis; test: Antimycobacterial activity against Mycobacterium tuberculosis H37Rv ATCC 27294 after 7 days by pesto blue-dye based broth microdilution assay; conditions: H37Rv ATCC 27294, 168 h
# Summary of the method: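 Broth microdilution in Middlebrook 7H9 with 10% ADC-Tween-80 (0.2% glycerol, 0.05% Tween-80). Compound is added from 10 mg/mL DMSO stocks as two-fold dilutions, 64–0.5 mg/L. Plates are incubated 7 days at 37 °C and read with PrestoBlue resazurin dye. MIC is the lowest concentration inhibiting visible growth, three replicates in duplicate.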
# [7] = test system: Staphylococcus aureus; test: Antibacterial activity against Staphylococcus aureus ATCC 29213 after 16 to 18 hrs by CLSI method; summary of the method: as §1
# [8] = test system: Mycobacteroides chelonae; test: Antimycobacterial activity against Mycobacterium chelonae by pesto blue-dye based broth microdilution assay
# [9] = test system: Mycolicibacterium fortuitum; test: Antimycobacterial activity against Mycobacterium fortuitum by pesto blue-dye based broth microdilution assay
SMILES,MIC [1] [µg/mL],MIC [2] [µg/mL],MIC [3] [µg/mL],MIC [4] [µg/mL],MIC [5] [µg/mL],MIC [6] [µg/mL],MIC [7] [µg/mL],MIC [8] [µg/mL],MIC [9] [µg/mL]
Cc1cc(-n2cc(COc3cccc(-n4c(C)nc5ccccc5c4=O)c3)nn2)cc(C)c1C,> 64,> 64,> 64,> 64,> 64,> 64,> 64,> 64,> 64
Cc1nc2ccccc2c(=O)n1-c1cccc(OCc2cn(-c3cccc(O)c3)nn2)c1,> 64,> 64,> 64,> 64,> 64,> 64,> 64,> 64,> 64
N#Cc1ccc(/C=C/c2nc3ccccc3c(=O)n2-c2cccc(OCc3cn(Cc4ccc(Br)cc4)nn3)c2)cc1,> 64,> 64,> 64,> 64,> 64,> 64,16,> 64,> 64
N#Cc1ccc(/C=C/c2nc3ccccc3c(=O)n2-c2ccc(OCc3cn(Cc4ccc(Br)cc4)nn3)cc2)cc1,> 64,> 64,> 64,> 64,> 64,> 64,> 64,> 64,> 64
COc1ccc(-n2cc(COc3cccc(-n4c(C)nc5ccccc5c4=O)c3)nn2)cc1,> 64,> 64,> 64,> 64,> 64,> 64,> 64,> 64,> 64
Cc1nc2ccccc2c(=O)n1-c1cccc(OCc2cn(-c3ccc(F)c(Cl)c3)nn2)c1,> 64,> 64,> 64,> 64,> 64,> 64,> 64,> 64,> 64
N#Cc1ccc(/C=C/c2nc3ccccc3c(=O)n2-c2cccc(OCc3cn(-c4ccc(C(F)(F)F)cc4)nn3)c2)cc1,> 64,> 64,> 64,> 64,> 64,> 64,4,> 64,> 64
Cc1cccc2c(=O)n(-c3cccc(OCc4cn(-c5cccc(Cl)c5)nn4)c3)c(C)nc12,> 64,> 64,> 64,> 64,> 64,> 64,> 64,> 64,> 64
N#Cc1ccc(/C=C/c2nc3ccccc3c(=O)n2-c2cccc(OCc3cn(-c4cccc(C(=O)O)c4)nn3)c2)cc1,> 64,> 64,> 64,> 64,> 64,> 64,4,> 64,> 64
Cc1nc2ccccc2c(=O)n1-c1cccc(OCc2cn(-c3ccc(C(=O)O)cc3)nn2)c1,> 64,> 64,> 64,> 64,> 64,> 64,> 64,> 64,> 64
CCC(C)(C)c1ccc(OCc2cn(-c3cccc(-n4c(C)nc5ccccc5c4=O)c3)nn2)cc1,> 64,> 64,> 64,> 64,> 64,> 64,> 64,> 64,> 64
Cc1nc2ccccc2c(=O)n1-c1cccc(OCc2cn(-c3ccc(Cl)cc3)nn2)c1,> 64,> 64,> 64,> 64,> 64,> 64,> 64,> 64,> 64
O=c1c2ccccc2nc(/C=C/c2ccc(Cl)cc2)n1-c1cccc(-n2cc(-c3ccccc3)nn2)c1,> 64,> 64,> 64,> 64,> 64,> 64,> 64,> 64,> 64
Cc1cc([N+](=O)[O-])ccc1-n1cc(COc2cccc(-n3c(C)nc4ccccc4c3=O)c2)nn1,> 64,> 64,> 64,> 64,> 64,32,> 64,> 64,> 64
Cc1nc2ccccc2c(=O)n1-c1cccc(OCc2cn(-c3ccc(O)cc3)nn2)c1,> 64,> 64,> 64,> 64,> 64,64,> 64,> 64,> 64
N#Cc1ccc(/C=C/c2nc3ccccc3c(=O)n2-c2cccc(-n3cc(-c4ccccc4)nn3)c2)cc1,> 64,> 64,> 64,> 64,> 64,> 64,> 64,> 64,> 64
Cc1cccc(-n2cc(COc3cccc(-n4c(C)nc5ccccc5c4=O)c3)nn2)c1,> 64,> 64,> 64,> 64,> 64,> 64,> 64,> 64,> 64
O=c1c2ccccc2nc(/C=C/c2ccc(Cl)cc2)n1-c1cccc(OCc2cn(-c3cccc(F)c3)nn2)c1,> 64,> 64,> 64,> 64,> 64,> 64,4,> 64,> 64
COc1cc(-n2cc(COc3cccc(-n4c(C)nc5ccccc5c4=O)c3)nn2)cc(OC)c1OC,> 64,> 64,> 64,> 64,> 64,> 64,> 64,> 64,> 64
COc1ccc(-n2cc(COc3cccc(-n4c(/C=C/c5ccc(C#N)cc5)nc5ccccc5c4=O)c3)nn2)cc1,> 64,> 64,> 64,> 64,> 64,> 64,4,> 64,> 64
Cc1nc2ccccc2c(=O)n1-c1cccc(OCc2cn(-c3cccc(C(=O)O)c3)nn2)c1,> 64,> 64,> 64,> 64,> 64,> 64,> 64,> 64,> 64
Cc1ccc(C)c(OCc2cn(-c3cccc(-n4c(C)nc5ccccc5c4=O)c3)nn2)c1,> 64,> 64,> 64,> 64,> 64,> 64,> 64,> 64,> 64
N#Cc1ccc(/C=C/c2nc3ccccc3c(=O)n2-c2cccc(OCc3cn(-c4cccc(F)c4)nn3)c2)cc1,> 64,> 64,> 64,> 64,> 64,> 64,0.5,> 64,> 64
Cc1cccc2c(=O)n(-c3cccc(OCc4cn(-c5cccc(Cl)c5)nn4)c3)c(/C=C/c3ccc(C#N)cc3)nc12,> 64,> 64,> 64,> 64,> 64,> 64,> 64,> 64,> 64
Cc1ccc(-n2cc(COc3cccc(-n4c(C)nc5ccccc5c4=O)c3)nn2)cc1[N+](=O)[O-],> 64,> 64,> 64,> 64,> 64,> 64,> 64,> 64,> 64
Cc1nc2ccccc2c(=O)n1-c1cccc(-n2cc(-c3ccccc3)nn2)c1,> 64,> 64,> 64,> 64,> 64,> 64,> 64,> 64,> 64
Cc1nc2ccccc2c(=O)n1-c1cccc(OCc2cn(-c3cccc(Cl)c3)nn2)c1,> 64,> 64,> 64,> 64,> 64,> 64,> 64,> 64,> 64
CCC(C)(C)c1ccc(OCc2cn(-c3cccc(-n4c(/C=C/c5ccc(C#N)cc5)nc5ccccc5c4=O)c3)nn2)cc1,> 64,> 64,> 64,> 64,> 64,–,> 64,> 64,> 64
NNC(=O)c1ccncc1 [ISONIAZID],–,–,–,–,–,0.03,–,–,–
CC(C)C[C@@H]1NC(=O)[C@@H](Cc2ccccc2)NC(=O)[C@H](CCN)NC(=O)[C@@H](NC(=O)[C@H](CCN)NC(=O)[C@@H](N)[C@@H](C)O)CCNC(=O)[C@H]([C@@H](C)O)NC(=O)[C@H](CCN)NC(=O)[C@H](CCN)NC1=O [POLYMYXIN B NONAPEPTIDE] (H-T[Dab][Dab][Dab][dF]L[Dab][Dab]T; lactam 3-C),–,> 128,–,–,> 128,–,–,–,–
